The nature of test [1]: Her2 expression decrease, cell viability multiplex – SKBR3 breast tumor cells, AlphaScreen, ATP viability, primary screen (AID 461).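 For Her2 level: lower value means less Her2 protein in the cells.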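 For viability: percent of carrier control wells set as 100% viability.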 Conditions: SKBR3 Her2 protein level, 18-24 h, measured here: SKBR3 viability, ATP luminescence, at 10 µM. In general terms: In Alpha technology, singlet oxygen from a donor bead excites a nearby acceptor bead.
Test [2] has as its target Receptor tyrosine-protein kinase erbB-2 (Homo sapiens) (UniProt P04626). Described as above. The conditions noted are these: 18-24 h, at 10 µM, stronger effect = lower value.
Test [3] in a line: reduced viability of SK-BR-3 breast cancer cells – cell-based, 24 h, human, pilot screen (AID 572;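 active = viability at or below 10% of carrier control in both of two separate runs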;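 note: compound exposure lasted between 18 and 24 h rather than exactly 24 h; 100% = carrier-treated control wells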). Conditions: SK-BR-3 viability, CellTiter-Glo luminescence, at 10 µM, stronger effect = lower value.
Test [4] is described as follows: HUVEC growth inhibition – cell-based, human, primary screen (AID 575;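 active = viability at or below 30% in both replicate assays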;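 note: 100% = median of untreated cell wells with 0.1% DMSO on each plate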). The conditions noted are these: HUVEC proliferation, CellTiter-Glo luminescence, 72 h; at 10 µM; stronger effect = lower value. In short, it runs like this:
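Test system: HUVEC primary cells. Quantity: 1250 endothelial cells in each well. Dosing: single-point 10 µM, DMSO 0.1% final. Incubation: 72 h treatment at 37 °C. Measured by: CTG luminescence. Control set: DMSO cell controls and MePR drug controls. Plate: collagen-coated 384-well format.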
On the technique in general: ATP-based viability assays read luminescence as a measure of living cells.

A short description of test [5]: H69AR cell proliferation blockers – human, duplicate replicates, primary screen (AID 580;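 active = viability at or under a set limit in both replicates, limit being median viability minus 3 SD, cut at about 48% in these data, passing the limit was not always enough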;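 note: 100% = mean luminescence of untreated wells and 0% = no signal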). Conditions: H69AR lung tumor cells viability, ATP luminescence, 72 h; at 10 µM; stronger effect = lower value.
The nature of test [6]: MRP1 drug-resistance reversers in H69AR cells – cell-based, doxorubicin co-treatment, pilot screen (AID 601;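 active = viability loss from added drug above about 55%, and viability with drug at most 40%, in both replicates, limit read from the data, passing the limit was not always enough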). Conditions: CellTiter-Glo, 72 h, at 10 µM; for differential viability (reversal): stronger effect = higher value.
Setting [7] is: H69AR cells + 2 uM doxorubicin, measured here: viability with 2 uM doxorubicin, stronger effect = lower value.
Setting [8] is: H69AR cells, compound alone cytotoxicity.

Activity calls are given as the source filed them.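 Rule for the calls, unless noted: active = Her2 level under about 52% in both replicate screens, with viability over 70% of control (limit read from the data); inconclusive = Her2 under the limit in one screen only, or viability under 70%; inactive = Her2 level above the set limit.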

Chain of Receptor tyrosine-protein kinase erbB-2 (Homo sapiens) (P04626 whole entry, looked up): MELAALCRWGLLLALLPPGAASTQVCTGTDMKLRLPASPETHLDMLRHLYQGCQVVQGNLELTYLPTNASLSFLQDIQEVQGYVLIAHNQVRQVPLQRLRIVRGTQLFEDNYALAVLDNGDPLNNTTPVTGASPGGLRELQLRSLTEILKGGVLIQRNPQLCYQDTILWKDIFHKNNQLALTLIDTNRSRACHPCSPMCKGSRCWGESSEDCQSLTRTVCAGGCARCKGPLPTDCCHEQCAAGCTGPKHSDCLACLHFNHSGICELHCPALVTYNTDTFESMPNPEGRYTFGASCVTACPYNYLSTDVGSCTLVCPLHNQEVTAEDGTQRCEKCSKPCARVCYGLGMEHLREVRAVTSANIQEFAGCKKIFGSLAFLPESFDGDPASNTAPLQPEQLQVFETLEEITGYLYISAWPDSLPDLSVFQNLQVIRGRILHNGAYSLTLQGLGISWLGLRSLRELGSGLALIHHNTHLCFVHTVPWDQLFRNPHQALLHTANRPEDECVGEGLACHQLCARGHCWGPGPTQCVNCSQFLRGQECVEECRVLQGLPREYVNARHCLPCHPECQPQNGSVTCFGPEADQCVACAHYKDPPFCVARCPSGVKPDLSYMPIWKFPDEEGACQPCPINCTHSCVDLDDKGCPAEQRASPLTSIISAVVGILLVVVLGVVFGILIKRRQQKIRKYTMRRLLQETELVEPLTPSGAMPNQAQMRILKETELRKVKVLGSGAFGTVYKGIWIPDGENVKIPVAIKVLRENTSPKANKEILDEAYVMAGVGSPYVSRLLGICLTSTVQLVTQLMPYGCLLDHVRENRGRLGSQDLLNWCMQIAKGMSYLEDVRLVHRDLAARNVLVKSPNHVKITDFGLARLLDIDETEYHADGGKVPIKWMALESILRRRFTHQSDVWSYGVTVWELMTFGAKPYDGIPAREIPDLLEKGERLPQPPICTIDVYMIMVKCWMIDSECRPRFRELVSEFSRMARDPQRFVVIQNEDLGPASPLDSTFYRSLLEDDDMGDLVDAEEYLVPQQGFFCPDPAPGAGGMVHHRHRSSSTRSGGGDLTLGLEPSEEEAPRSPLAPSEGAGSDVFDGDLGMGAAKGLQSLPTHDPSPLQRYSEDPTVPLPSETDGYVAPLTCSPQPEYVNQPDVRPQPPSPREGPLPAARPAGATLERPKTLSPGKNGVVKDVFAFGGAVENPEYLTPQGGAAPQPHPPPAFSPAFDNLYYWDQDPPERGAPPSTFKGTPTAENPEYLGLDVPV

On to `C[C@]12C[C@H](O)[C@H]3[C@@H](CCC4=CC(=O)CC[C@@]43C)[C@@H]1CC[C@@H]2C(=O)CO`, for which the viability in test [1] was 106%; in test [3] it was 106% (inactive); in test [4], 105% (inactive); in test [5], 88.3% (inactive); in test [6] (setting [7]), 94.3%; in test [6] (setting [8]), 88.3%. Besides, in test [2], the Her2 level was 104% (inactive). In addition, the differential viability (reversal) in test [6] (H69AR cells + 2 uM doxorubicin) was -5.99% (inactive).
For the compound `CCN(CC)CCNC(=O)c1cc(S(C)(=O)=O)ccc1OC`, the viability was 114% in test [1]; 114% (inactive) in test [3]; 102% (inactive) in test [4]; 111% (inactive) in test [5]; 96.1% in test [6] (setting [7]); 111% in test [6] (setting [8]). Besides, the Her2 level in test [2] was 95% (inactive). Besides, the differential viability (reversal) in test [6] (H69AR cells + 2 uM doxorubicin) is 14.5% (inactive).
Regarding `O=c1n(CCCN2CCN(c3cccc(Cl)c3)CC2)nc2ccccn12`, the viability is 81% in test [1]; 81% (inactive) in test [3]; 99.2% (inactive) in test [4]; 87.3% (inactive) in test [5]; 94.3% in test [6] (setting [7]); 87.3% in test [6] (setting [8]). Besides, the Her2 level in test [2] was 93% (inactive). In test [6] (H69AR cells + 2 uM doxorubicin), the differential viability (reversal) is -7.03% (inactive).
Regarding `CCOC(=O)CCC(=O)O[C@H]1[C@H](O[C@@H]2[C@@H](C)[C@H](O[C@H]3C[C@@](C)(OC)[C@@H](O)[C@H](C)O3)[C@@H](C)C(=O)O[C@H](CC)[C@@](C)(O)[C@H](O)[C@@H](C)C(=O)[C@H](C)C[C@@]2(C)O)O[C@H](C)C[C@@H]1N(C)C`, the viability was 97% in test [1]; 97% (inactive) in test [3]; 79.6% (inactive) in test [4]; 89.8% (inactive) in test [5]; 90.4% in test [6] (setting [7]); 89.8% in test [6] (setting [8]). In addition, the Her2 level in test [2] is 98% (inactive). Also, the differential viability (reversal) in test [6] (H69AR cells + 2 uM doxorubicin) is -0.63% (inactive).
On to `CCCCOc1ccc(CC(=O)NO)cc1`, for which the viability is 122% in test [1]; 122% (inactive) in test [3]; 97% (inactive) in test [4]; 54.2% (inactive) in test [5]; 54.3% in test [6] (setting [7]); 54.2% in test [6] (setting [8]). Also, the Her2 level in test [2] was 98.5% (inactive). In test [6] (H69AR cells + 2 uM doxorubicin), the differential viability (reversal) is -0.05% (inactive).
Take `CC1(C)S[C@@H]2[C@H](NC(=O)Cc3ccccc3)C(=O)N2[C@H]1C(=O)O`: the viability in test [1] is 94.5%; in test [3], 94.5% (inactive); in test [4], 95.4% (inactive); in test [5], 109% (inactive); in test [6] (setting [7]) it was 95.6%; in test [6] (setting [8]) it was 109%. Besides, the Her2 level in test [2] was 94.5% (inactive). In test [6] (H69AR cells + 2 uM doxorubicin), the differential viability (reversal) was 13.5% (inactive).
As to `CC(=O)OCC(=O)[C@@]1(O)CC[C@H]2[C@@H]3CCC4=CC(=O)C=C[C@]4(C)[C@@]3(Cl)[C@@H](Cl)C[C@@]21C`, the viability is 114% in test [1]; 114% (inactive) in test [3]; 98.5% (inactive) in test [4]; 97.4% (inactive) in test [5]; 110% in test [6] (setting [7]); 97.4% in test [6] (setting [8]). Moreover, the Her2 level in test [2] is 116% (inactive). In addition, in test [6] (H69AR cells + 2 uM doxorubicin), the differential viability (reversal) is -13% (inactive).
As for `Cc1cccc(CN2CCN(C(c3ccccc3)c3ccc(Cl)cc3)CC2)c1` (configuration not stated), the viability in test [1] is 83%; in test [3], 83% (inactive); in test [4], 96.4% (inactive); in test [5], 96.8% (inactive); in test [6] (setting [7]), 95.8%; in test [6] (setting [8]) it was 96.8%. Also, the Her2 level in test [2] is 93.5% (inactive). Moreover, in test [6] (H69AR cells + 2 uM doxorubicin), the differential viability (reversal) was 1.06% (inactive).
Consider `OC(CCN1CCCCC1)(c1ccccc1)C1CCCCC1` (configuration not stated), for which the viability in test [1] is 69.5%; in test [3] it was 69.5% (inactive); in test [4] it was 84.9% (inactive); in test [5], 92.2% (inactive); in test [6] (setting [7]), 92.9%; in test [6] (setting [8]), 92.2%. Further, in test [2], the Her2 level was 99.5% (inactive). In test [6] (H69AR cells + 2 uM doxorubicin), the differential viability (reversal) was -0.69% (inactive).
Take `Cc1cc(C)nc(NS(=O)(=O)c2ccc(N)cc2)n1`: the viability in test [1] was 104%; in test [3] it was 104% (inactive); in test [4], 83.1% (inactive); in test [5], 86.7% (inactive); in test [6] (setting [7]), 79.4%; in test [6] (setting [8]), 86.7%. Further, in test [2], the Her2 level is 110% (inactive). Besides, the differential viability (reversal) in test [6] (H69AR cells + 2 uM doxorubicin) was 7.25% (inactive).
In the case of `CCCn1c(=O)[nH]c(=O)c2[nH]cnc21`, the viability in test [1] was 104%; in test [3], 104% (inactive); in test [4], 98.1% (inactive); in test [5], 100% (inactive); in test [6] (setting [7]), 96.7%; in test [6] (setting [8]) it was 100%. Moreover, the Her2 level in test [2] is 92% (inactive). For the same compound, the differential viability (reversal) in test [6] (H69AR cells + 2 uM doxorubicin) was 3.64% (inactive).
In the case of `CN(C)CCOC(C)(c1ccccc1)c1ccccn1` (configuration not stated), the viability in test [1] was 79.5%; in test [3] it was 79.5% (inactive); in test [4] it was 113% (inactive); in test [5], 93.5% (inactive); in test [6] (setting [7]) it was 105%; in test [6] (setting [8]), 93.5%. In test [2], the Her2 level was 120% (inactive). Further, the differential viability (reversal) in test [6] (H69AR cells + 2 uM doxorubicin) is -11.6% (inactive).
For the compound `CC(=O)O[C@]1(C(C)=O)CC[C@H]2[C@@H]3C=C(C)C4=CC(=O)CC[C@]4(C)[C@H]3CC[C@@]21C`, the viability is 97% in test [1]; 97% (inactive) in test [3]; 113% (inactive) in test [4]; 87.6% (inactive) in test [5]; 64.3% in test [6] (setting [7]); 87.6% in test [6] (setting [8]). In test [2], the Her2 level was 88% (inactive). Besides, in test [6] (H69AR cells + 2 uM doxorubicin), the differential viability (reversal) is 23.2% (inactive).
Regarding `NS(=O)(=O)c1cc2c(cc1C(F)(F)F)NC(Cc1ccccc1)NS2(=O)=O` (configuration not stated), the viability was 106% in test [1]; 106% (inactive) in test [3]; 83.9% (inactive) in test [4]; 88.9% (inactive) in test [5]; 94.3% in test [6] (setting [7]); 88.9% in test [6] (setting [8]). Also, in test [2], the Her2 level is 114% (inactive). Besides, the differential viability (reversal) in test [6] (H69AR cells + 2 uM doxorubicin) is -5.48% (inactive).
In the case of `C[N+]12CCC(CC1)C(OC(=O)C(O)(c1ccccc1)c1ccccc1)C2` (configuration not stated), the viability in test [1] was 97.5%; in test [3], 97.5% (inactive); in test [4] it was 100% (inactive); in test [5], 90.7% (inactive); in test [6] (setting [7]), 78.7%; in test [6] (setting [8]), 90.7%. For the same compound, the Her2 level in test [2] is 96.5% (inactive). Also, the differential viability (reversal) in test [6] (H69AR cells + 2 uM doxorubicin) is 11.9% (inactive).
`O=C(O)CCCCCCC1C(=O)NC(=O)N1CCC(O)C1CCCCC1` (configuration not stated): the viability in test [1] was 108%; in test [3], 108% (inactive); in test [4], 79.8% (inactive); in test [5], 99.3% (inactive); in test [6] (setting [7]) it was 104%; in test [6] (setting [8]) it was 99.3%. Also, the Her2 level in test [2] is 108% (inactive). The differential viability (reversal) in test [6] (H69AR cells + 2 uM doxorubicin) is -4.75% (inactive).
As to `C[C@H]1C[C@@H]2[C@H]([C@@H](O)C[C@@]3(C)[C@H]2CC[C@]3(O)C(=O)CO)[C@@]2(C)C=CC(=O)C=C12`, the viability in test [1] was 115%; in test [3] it was 115% (inactive); in test [4], 93.8% (inactive); in test [5] it was 88.1% (inactive); in test [6] (setting [7]), 78.7%; in test [6] (setting [8]), 88.1%. Moreover, in test [2], the Her2 level was 115% (inactive). Moreover, the differential viability (reversal) in test [6] (H69AR cells + 2 uM doxorubicin) was 9.38% (inactive).
For the compound `CN1CCC(=C2c3ccccc3CC(=O)c3sccc32)CC1`, the viability was 96% in test [1]; 96% (inactive) in test [3]; 76.4% (inactive) in test [4]; 91.4% (inactive) in test [5]; 79.6% in test [6] (setting [7]); 91.4% in test [6] (setting [8]). The Her2 level in test [2] was 87% (inactive). In addition, the differential viability (reversal) in test [6] (H69AR cells + 2 uM doxorubicin) is 11.8% (inactive).
Turning to `O=C(O)CCC(=O)Nc1ccc(S(=O)(=O)Nc2nccs2)cc1`, the viability in test [1] was 122%; in test [3], 122% (inactive); in test [4], 75.4% (inactive); in test [5] it was 94.4% (inactive); in test [6] (setting [7]), 96.9%; in test [6] (setting [8]), 94.4%. Further, in test [2], the Her2 level was 98.5% (inactive). Further, in test [6] (H69AR cells + 2 uM doxorubicin), the differential viability (reversal) was -2.46% (inactive).

The viability is a read-out of living cells in per cent, often relative to untreated cells.

Source of the values: PubChem BioAssay.
